Assay results: ChEMBL document CHEMBL1143313, “Synthesis of novel 4,6-di(substituted)amino-1,2-dihydro-1,3,5-triazine derivatives as topical antiseptic agents” (2009)

Tests used:
Format in all cases: functional
Pseudomonas aeruginosa [1] = assay: Bactericidal activity against Pseudomonas aeruginosa PAO1 preincubated for 1 min before addition of growth medium measured after 40 to 48 hrs
Staphylococcus aureus [2] = assay: Bactericidal activity against methicillin-resistant Staphylococcus aureus 97-115 preincubated for 5 mins before addition of growth medium measured after 40 to 48 hrs
Summary of the method: (§1)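 Read-out is the minimal bactericidal concentration (MBC), taken after 1, 3 and 5 min contact of compound with the test organism.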

Staphylococcus aureus [3] = assay: Bactericidal activity against methicillin-resistant Staphylococcus aureus KM 97-108 preincubated for 1 min before addition of growth medium measured after 40 to 48 hrs; summary of the method: as §1
Staphylococcus aureus [4] = assay: Bactericidal activity against methicillin-resistant Staphylococcus aureus 97-53 preincubated for 3 mins before addition of growth medium measured after 40 to 48 hrs; summary of the method: as §1
Escherichia coli [5] = assay: Bactericidal activity against Escherichia coli NIHJ JC-2 preincubated for 1 min before addition of growth medium measured after 40 to 48 hrs
Pseudomonas aeruginosa [6] = assay: Bactericidal activity against Pseudomonas aeruginosa PAO1 preincubated for 5 mins before addition of growth medium measured after 40 to 48 hrs
Pseudomonas aeruginosa [7] = assay: Bactericidal activity against Pseudomonas aeruginosa PAO1 preincubated for 3 mins before addition of growth medium measured after 40 to 48 hrs
Enterococcus [8] = assay: Bactericidal activity against vancomycin-resistant Enterococcus 49 preincubated for 5 mins before addition of growth medium measured after 40 to 48 hrs; summary of the method: as §1
Staphylococcus aureus [9] = assay: Bactericidal activity against methicillin-resistant Staphylococcus aureus KM 97-108 preincubated for 3 mins before addition of growth medium measured after 40 to 48 hrs; summary of the method: as §1
Pseudomonas aeruginosa [10] = assay: Bactericidal activity against Pseudomonas aeruginosa 12 preincubated for 5 mins before addition of growth medium measured after 40 to 48 hrs
Staphylococcus aureus [11] = assay: Bactericidal activity against Staphylococcus aureus 209PJC preincubated for 1 min before addition of growth medium measured after 40 to 48 hrs
Staphylococcus aureus [12] = assay: Bactericidal activity against methicillin-resistant Staphylococcus aureus 97-115 preincubated for 1 min before addition of growth medium measured after 40 to 48 hrs; summary of the method: as §1
Staphylococcus aureus [13] = assay: Bactericidal activity against methicillin-resistant Staphylococcus aureus KM 97-108 preincubated for 5 mins before addition of growth medium measured after 40 to 48 hrs; summary of the method: as §1
Escherichia coli [14] = assay: Bactericidal activity against Escherichia coli NIHJ JC-2 preincubated for 5 mins before addition of growth medium measured after 40 to 48 hrs
Pseudomonas aeruginosa [15] = assay: Bactericidal activity against Pseudomonas aeruginosa 12 preincubated for 1 min before addition of growth medium measured after 40 to 48 hrs
Enterococcus [16] = assay: Bactericidal activity against vancomycin-resistant Enterococcus 49 preincubated for 3 mins before addition of growth medium measured after 40 to 48 hrs; summary of the method: as §1
Staphylococcus aureus [17] = assay: Bactericidal activity against methicillin-resistant Staphylococcus aureus 97-115 preincubated for 3 mins before addition of growth medium measured after 40 to 48 hrs; summary of the method: as §1
Staphylococcus aureus [18] = assay: Bactericidal activity against Staphylococcus aureus 209PJC preincubated for 5 mins before addition of growth medium measured after 40 to 48 hrs
Staphylococcus aureus [19] = assay: Antibacterial activity against Staphylococcus aureus 209PJC after 24 hrs
Summary of the method: (§2)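 Value is the minimal inhibitory concentration (MIC) against the test organism, read after 24 h of incubation.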

Escherichia coli [20] = assay: Antibacterial activity against Escherichia coli NIHJ JC-2 after 24 hrs; summary of the method: as §2
Pseudomonas aeruginosa [21] = assay: Antibacterial activity against Pseudomonas aeruginosa PAO1; summary of the method: as §2
Staphylococcus aureus [22] = assay: Bactericidal activity against methicillin-resistant Staphylococcus aureus 97-53 preincubated for 1 min before addition of growth medium measured after 40 to 48 hrs; summary of the method: as §1
Staphylococcus aureus [23] = assay: Antibacterial activity against methicillin-resistant Staphylococcus aureus 97-115 after 24 hrs
Summary of the method: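 Read-out is the minimal inhibitory concentration (MIC), taken after 24 h incubation with the test organism.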

Staphylococcus aureus [24] = assay: Bactericidal activity against methicillin-resistant Staphylococcus aureus 97-53 preincubated for 5 mins before addition of growth medium measured after 40 to 48 hrs; summary of the method: as §1
Escherichia coli [25] = assay: Bactericidal activity against Escherichia coli NIHJ JC-2 preincubated for 3 mins before addition of growth medium measured after 40 to 48 hrs
Staphylococcus aureus [26] = assay: Bactericidal activity against Staphylococcus aureus 209PJC preincubated for 3 mins before addition of growth medium measured after 40 to 48 hrs
Pseudomonas aeruginosa [27] = assay: Bactericidal activity against Pseudomonas aeruginosa 12 preincubated for 3 mins before addition of growth medium measured after 40 to 48 hrs
Enterococcus [28] = assay: Bactericidal activity against vancomycin-resistant Enterococcus 49 preincubated for 1 min before addition of growth medium measured after 40 to 48 hrs; summary of the method: as §1

| SMILES | MBC (Pseudomonas aeruginosa [1]) | MBC (Staphylococcus aureus [2]) | MBC (Staphylococcus aureus [3]) | MBC (Staphylococcus aureus [4]) | MBC (Escherichia coli [5]) | MBC (Pseudomonas aeruginosa [6]) | MBC (Pseudomonas aeruginosa [7]) | MBC (Enterococcus [8]) | MBC (Staphylococcus aureus [9]) | MBC (Pseudomonas aeruginosa [10]) | MBC (Staphylococcus aureus [11]) | MBC (Staphylococcus aureus [12]) | MBC (Staphylococcus aureus [13]) | MBC (Escherichia coli [14]) | MBC (Pseudomonas aeruginosa [15]) | MBC (Enterococcus [16]) | MBC (Staphylococcus aureus [17]) | MBC (Staphylococcus aureus [18]) | MIC (Staphylococcus aureus [19]) | MIC (Escherichia coli [20]) | other results |
| --- | --- | --- | --- | --- | --- | --- | --- | --- | --- | --- | --- | --- | --- | --- | --- | --- | --- | --- | --- | --- | --- |
| N=C(NCCCCCCNC(=N)NC(=N)Nc1ccc(Cl)cc1)NC(=N)Nc1ccc(Cl)cc1.O=C(O)[C@H](O)[C@@H](O)[C@H](O)[C@H](O)CO | > 500 µg/mL | 125 µg/mL | 500 µg/mL | 250 µg/mL | 62.5 µg/mL | > 500 µg/mL | > 500 µg/mL | > 1000 µg/mL | 500 µg/mL | 31.3 µg/mL | 62.5 µg/mL | 1000 µg/mL | 500 µg/mL | 15.6 µg/mL | 125 µg/mL | > 1000 µg/mL | 250 µg/mL | 62.5 µg/mL | 0.2 µg/mL | 1.6 µg/mL | MIC (Pseudomonas aeruginosa [21]): 50 µg/mL; MBC (Staphylococcus aureus [22]): 500 µg/mL; MIC (Staphylococcus aureus [23]): 3.1 µg/mL; MBC (Staphylococcus aureus [24]): 250 µg/mL; MBC (Escherichia coli [25]): 31.3 µg/mL; MBC (Staphylococcus aureus [26]): 62.5 µg/mL; MBC (Pseudomonas aeruginosa [27]): 31.3 µg/mL; MBC (Enterococcus [28]): > 1000 µg/mL |
| CC(=O)O.CCCCCCCCNC1=NC(C)(C)NC(NCCCCCC)=N1 | 6.3 µg/mL | 6.3 µg/mL | 50 µg/mL | 25 µg/mL | 12.5 µg/mL | 1.6 µg/mL | 3.1 µg/mL | 12.5 µg/mL | 25 µg/mL | 1.6 µg/mL | 12.5 µg/mL | 12.5 µg/mL | 25 µg/mL | 6.3 µg/mL | 3.1 µg/mL | 25 µg/mL | 6.3 µg/mL | 6.3 µg/mL | 0.8 µg/mL | 12.5 µg/mL | MIC (Pseudomonas aeruginosa [21]): 50 µg/mL; MBC (Staphylococcus aureus [22]): 50 µg/mL; MIC (Staphylococcus aureus [23]): 0.8 µg/mL; MBC (Staphylococcus aureus [24]): 25 µg/mL; MBC (Escherichia coli [25]): 6.3 µg/mL; MBC (Staphylococcus aureus [26]): 6.3 µg/mL; MBC (Pseudomonas aeruginosa [27]): 3.1 µg/mL; MBC (Enterococcus [28]): 25 µg/mL |
